This is one part of a sample in which hits are shown more often than they occur.
HCT116 bCat-KO = beta-catenin-lacking colon tumor cell growth suppression; viability, % at 10 µM; HCT116 beta-catenin knockout viability, CellTiter-Glo, 60 h; stronger effect = lower value; 140,000 tested, 1.5% active;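 active = viability at or under a set limit, the compound median less 4 SD, cut at about 6% in these data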;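 also: 0% = Hyamine 1622 control at 20 µM and 100% = untreated cell control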
HCT116 PTEN-null = growth suppressors of cells with PTEN tumor suppressor deletion; 140,000 tested, 1.2% active; viability, % at 10 µM; HCT116 PTEN-null viability, CellTiter-Glo, 60 h; stronger effect = lower value;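 active = viability at or below a set limit, 4 SD under the median of all tested compounds, cut at about 3.7% in these data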;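 also: PTEN knockout HCT116 line with beta catenin targeted HCT116 as companion control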
HUVEC inhibit = blocks proliferation of human endothelial cells; HUVEC proliferation, CellTiter-Glo luminescence, 72 h; stronger effect = lower value; viability, % at 10 µM (by protocol); 86,000 tested, 1.1% active;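 active = viability at or below 30%; inactive = viability above 30%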;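 also: 100% = median luminescence of DMSO-only cell control wells on each plate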
H69AR inhibit = blocks growth of human H69AR lung tumor cells; 85,000 tested, 6% active; viability, % at 10 µM; AID 598; H69AR lung tumor viability, ATP luminescence, 72 h; stronger effect = lower value;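 active = viability at or below 40%; inactive = viability above 40%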;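 also: multidrug resistant small cell line overexpressing MRP-1 efflux transporter; 100% = mean luminescence of untreated control wells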
Fibroblast inh = blocks proliferation of human lung fibroblasts; LL 47 human lung fibroblast viability, ATP luminescence; stronger effect = lower value; viability, % at 10 µM; 85,000 tested, 1.1% active;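 active = viability at or below 50% in the single dose screen; inactive = viability above 50%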;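 also: compound exposure lasted 72 h before the ATP readout; 100% = median luminescence of untreated cell-only wells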
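Test system: LL 47 human lung fibroblasts / Incubation: 72 h compound exposure at 37 °C after overnight plating / Technique: luminescent ATP detection, CellTiter-Glo / Compound dosing: 0.1% DMSO in all compound wells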
* marks the source's active call; other numbers are inactive results.

Results for CCc1nnc(NC(=O)c2cccc(C(=O)Nc3nnc(CC)s3)n2)s1 ?
HCT116 bCat-KO: 5.0*; HCT116 PTEN-null: 2.2*; HUVEC inhibit: 3.7*; H69AR inhibit: 3.7*; Fibroblast inh: 4.8*

How did CCCCOc1ccccc1NC(=O)C=C(C)C do in these assays?
HCT116 bCat-KO: 102; HCT116 PTEN-null: 95; HUVEC inhibit: 100; H69AR inhibit: 98; Fibroblast inh: 95

How did CCOC(=O)c1[nH]c(C)c(C(=O)Nc2ccc(F)cc2)c1C do in these assays?
HCT116 bCat-KO: 99; HCT116 PTEN-null: 102; HUVEC inhibit: 100; H69AR inhibit: 84; Fibroblast inh: 99

How did COC(=O)c1ccc2c(=O)n(Cc3ccco3)c(SCC(=O)Nc3ccccc3Cl)nc2c1 do in these assays?
HCT116 bCat-KO: 68; HCT116 PTEN-null: 21; HUVEC inhibit: 24*; H69AR inhibit: 17*; Fibroblast inh: 91

Results for O=C(Cn1c(=O)c2sccc2n(Cc2cccc([N+](=O)[O-])c2)c1=O)NCCc1ccccc1 ?
HCT116 bCat-KO: 94; HCT116 PTEN-null: 89

Results for CCOC(=O)c1[nH]c(C)c(C(=O)Nc2ccc(C)cc2C)c1C ?
HCT116 bCat-KO: 29; HCT116 PTEN-null: 23; HUVEC inhibit: 67; H69AR inhibit: 38*; Fibroblast inh: 64

How did Cc1ccccc1-c1nc(CN2CCC(C(=O)NCCC3=CCCCC3)CC2)c(C)o1 do in these assays?
HCT116 bCat-KO: 2.4*; HCT116 PTEN-null: 2.4*; HUVEC inhibit: 4.8*; H69AR inhibit: 28*; Fibroblast inh: 76

How did CC(C)(CNC(=O)c1ccc([N+](=O)[O-])c(Cl)c1)CNC(=O)c1ccc([N+](=O)[O-])c(Cl)c1 do in these assays?
HCT116 bCat-KO: 2.0*; HCT116 PTEN-null: 2.1*

How did O=C(/C=C/c1ccc(N2CCCCC2)c([N+](=O)[O-])c1)c1ccc(S(=O)(=O)N2CCCC2)cc1 do in these assays?
HCT116 bCat-KO: 0.9*; HCT116 PTEN-null: 0.7*

Results for CNC(=O)Nc1cccc(C(F)(F)F)c1 ?
HCT116 bCat-KO: 96; HCT116 PTEN-null: 93; HUVEC inhibit: 98; H69AR inhibit: 102; Fibroblast inh: 94

What do the screens show for `O=C(N/N=C/c1sc(=O)n(-c2ccccc2)c1Cl)c1ccccc1`?
HCT116 bCat-KO: 79; HCT116 PTEN-null: 71

How did CCOC(=O)CN1C(=O)C(O)(CC(=O)c2ccco2)c2ccccc21 (centres undefined) do in these assays?
HCT116 bCat-KO: 79; HCT116 PTEN-null: 72; HUVEC inhibit: 108; H69AR inhibit: 26*; Fibroblast inh: 100

Results for Cc1nnc(C)c2c(C)n(C(c3ccccc3)c3ccccc3)c(C)c12 ?
HCT116 bCat-KO: 71; HCT116 PTEN-null: 64; HUVEC inhibit: 77; H69AR inhibit: 26*; Fibroblast inh: 106

How did Cc1oc(-c2ccc(Cl)cc2)nc1CN1CCC(C(=O)N2CCN(c3ccccn3)CC2)CC1 do in these assays?
HUVEC inhibit: 56; H69AR inhibit: 66; Fibroblast inh: 93

What do the screens show for `CS(=O)(=O)N1CCN(C(=O)c2cc(-c3ccccc3)nc3ccccc23)CC1`?
HCT116 bCat-KO: 104; HCT116 PTEN-null: 115; HUVEC inhibit: 92; H69AR inhibit: 73; Fibroblast inh: 102

What do the screens show for `CCOC(=O)C1=C(O)/C(=C/c2cc(OC)c(OC)c(OC)c2)SC1=Nc1ccc(OC)cc1`?
HCT116 bCat-KO: 86; HCT116 PTEN-null: 86

What do the screens show for `CCSC1(SCC)N=C(N)C2(C#N)C(c3ccccc3)NC3=C(CCC3)C12C#N` (centres undefined)?
HCT116 bCat-KO: 76; HCT116 PTEN-null: 89; HUVEC inhibit: 97; H69AR inhibit: 78; Fibroblast inh: 97

Results for CCOC(=O)N1CCC(NS(=O)(=O)c2cc3c(cc2Cl)NC(=O)CO3)CC1 ?
HCT116 bCat-KO: 3.9*; HCT116 PTEN-null: 4; HUVEC inhibit: 65; H69AR inhibit: 25*; Fibroblast inh: 60

Results for Cc1cccc(C)c1NC(=O)c1cn(-c2ccccc2)nc1-c1ccccc1 ?
HCT116 bCat-KO: 89; HCT116 PTEN-null: 95

Results for CCCCCn1c(=NC(=O)c2ccco2)c(C(=O)OCC)cc2c(=O)n3ccccc3nc21 ?
HCT116 bCat-KO: 78; HCT116 PTEN-null: 76; HUVEC inhibit: 92; H69AR inhibit: 27*; Fibroblast inh: 89

Results for COc1ccc(/C=C/c2cc(-c3ccc(C)cc3)o[n+]2C)cc1 ?
HCT116 bCat-KO: 1.2*; HCT116 PTEN-null: 1.5*

What do the screens show for `COc1cc(/C=N/NC(=O)CCC(=O)NCc2ccccc2)cc(OC)c1OC`?
HCT116 bCat-KO: 0.4*; HCT116 PTEN-null: 0.3*

How did Cc1cccc(CN2CCc3c(OCC(=O)N4CCCc5ccccc54)cccc3C2=O)c1 do in these assays?
HCT116 bCat-KO: 99; HCT116 PTEN-null: 96
